A short description of data set [1]: Hemolytic activity against human RBC incubated for 1 hr by microplate reader analysis. Format: toxicity, cell-based, Erythrocyte. The settings on record: red blood cells (erythrocytes). A digest of the protocol: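 Human red blood cells exposed to peptides up to 50 μM; hemolysis measured, IC50 derived where reached.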
The next data set relates to SUD4. The data set can be described thus: Anti-cancer activity against human SU-DHL-4 cells incubated for 24 hrs by WST assay. The data set is classed as functional, cell-based. The following applies: SU-DHL-4, 24 h.
The test system of data set [2] is Staphylococcus aureus. Put plainly: Antimicrobial activity against Staphylococcus aureus NE1506 harboring single transposon insertion mutation in V8 protease at 30 uM incubated for 18 hrs relative to control. The data set is classed as functional. A digest of the protocol:
(§1)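 CA-MRSA USA300 LAC derivative JE2 and single transposon insertion mutants derived from JE2, each lacking an extracellular protease gene, were exposed to peptides up to 30 μM. The read-out was percent growth inhibition. Peptides were dissolved in PBS, and tests were run in triplicate.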

The subject of data set [3] is Staphylococcus aureus. The data set can be described thus: Antimicrobial activity against Staphylococcus aureus NE163 harboring single transposon insertion mutation in aureolysin at 30 uM incubated for 18 hrs relative to control. The data set is classed as functional. A digest of the protocol: as §1
In data set [4] the test system is Staphylococcus aureus. The data set can be described thus: Antimicrobial activity against Staphylococcus aureus NE934 harboring single transposon insertion mutation in staphopain B at 30 uM incubated for 18 hrs relative to control. The data set is classed as functional. The method, boiled down:
as §1

In a further data set the test system is Staphylococcus carnosus. Put plainly: Antimicrobial activity against Staphylococcus carnosus CCM 4838T incubated for 24 hrs by broth microdilution assay. Format: functional. A general note: Broth dilution looks for growth in wells or tubes with falling amounts of substance.
For data set [5], the system named is Staphylococcus aureus. Put plainly: Antimicrobial activity against Staphylococcus aureus NE1740 harboring single transposon insertion mutation in staphopain A at 30 uM incubated for 18 hrs relative to control. The data set is classed as functional. A digest of the protocol: as §1
The test system of another data set is Escherichia coli. The data set can be described thus: Antimicrobial activity against Escherichia coli TOP10 incubated for 24 hrs by broth microdilution assay. Format: functional.
Data set [6] can be described thus: Stability in simulated pore POPC lipid bilayer membrane. Format: physicochemical. The method, boiled down: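 Coarse-grained MD with the "scaled" Martini force field, peptides in POPC membrane, 51 μs. Counts transmembrane peptides at 51 μs. Water beads within 2 nm vertically of membrane centre and peptide–peptide interaction energy averaged over 48–51 μs. Contacts (salt bridge or stacking) scored below 0.8 nm and called stable if present ≥50% of the time.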

Data set [7] in a line: Toxicity against reconstructed human skin model assessed as tissue viability at 50 uM incubated for 1 hr followed by compound washout measured after 42 hrs by MTT assay. The data set is classed as tissue-based, Skin of body. The following applies: read-out: Activity. A digest of the protocol: (§2)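 Reconstructed human epidermis with stratum corneum, per OECD TG 439 skin irritation guideline. Tissues exposed 1 h to peptide at 50 μM, then 42 h post-treatment incubation. Viability read by MTT. Controls were SDS and melittin.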
(Tetrazolium assays rely on reduction of a dye to a coloured formazan, in cell work by metabolically active cells.)

The nature of data set [8]: Toxicity against reconstructed human skin model assessed as irritation at 50 uM incubated for 1 hr followed by compound washout measured after 42 hrs by MTT assay. The data set is classed as tissue-based, Skin of body. A digest of the protocol: as §2

The IC50 is the midpoint of a concentration-inhibition curve. A high value points to weaker potency. In general, inhibition refers to how much of the control response was suppressed. The low end stands for a weak effect, the high end for a strong effect. The MIC is the lowest concentration that inhibits growth of the organism. Low values mean inhibition by little substance, high ones a need for much substance.

`CC1(C)S[C@@H]2[C@H](NC(=O)[C@H](N)c3ccccc3)C(=O)N2[C@H]1C(=O)O` [AMPICILLIN] showed an IC50 at 1 h in data set [1] of 0.9 µM.
On to `CC[C@H](C)[C@H](NC(=O)CN)C(=O)NCC(=O)N[C@@H](C)C(=O)N[C@H](C(=O)N[C@@H](CC(C)C)C(=O)N[C@@H](CCCCN)C(=O)N[C@H](C(=O)N[C@@H](CC(C)C)C(=O)N[C@H](C(=O)N[C@H](C(=O)NCC(=O)N[C@@H](CC(C)C)C(=O)N1CCC[C@H]1C(=O)N[C@@H](C)C(=O)N[C@@H](CC(C)C)C(=O)N[C@H](C(=O)N[C@@H](CO)C(=O)N[C@@H](Cc1c[nH]c2ccccc12)C(=O)N[C@H](C(=O)N[C@@H](CCCCN)C(=O)N[C@@H](CCCNC(=N)N)C(=O)N[C@@H](CCCCN)C(=O)N[C@@H](CCCNC(=N)N)C(=O)N[C@@H](CCC(N)=O)C(=O)N[C@@H](CCC(N)=O)C(N)=O)[C@@H](C)CC)[C@@H](C)CC)[C@@H](C)O)[C@@H](C)O)C(C)C)C(C)C` [MELITTIN], for which, in the data set with SUD4, the half-inhibitory concentration (IC50) is not above 5 µM.
For the molecule H-KKKKAKKAAKKAFQFANQADNQAQDAKQNK-NH2, the inhibition at 30 µM in the data set on Staphylococcus aureus [2], with Staphylococcus aureus [3], in the data set with Staphylococcus aureus [4] and in the data set on Staphylococcus aureus [5] was less than 45% in each case. For the same molecule, the MIC against Staphylococcus carnosus and against Escherichia coli was more than 50 µM in each case.
Consider H-KKKKIKKIIKKIFQFINQIDNQIQDIKQNK-NH2, for which the inhibition at 30 µM in the data set on Staphylococcus aureus [2], in the data set on Staphylococcus aureus [3], in the data set with Staphylococcus aureus [4] and in the data set on Staphylococcus aureus [5] was less than 45% each time. For the same molecule, the MIC in the data set on Staphylococcus carnosus was more than 50 µM.
As to H-KKKKLKKILKKLFNFINNLDNNLNDIKNNK-NH2, the inhibition at 30 µM in the data set on Staphylococcus aureus [2], in the data set on Staphylococcus aureus [3], in the data set on Staphylococcus aureus [4] and with Staphylococcus aureus [5] was less than 45% in each case.
Regarding H-KKKKLKKILKKLFQFIDQLINDLQNIKKKK-NH2, in data set [1], the IC50 at 1 h was more than 50 µM.
For H-KKKKLKKILKKLFQFINQLDNQLQDFKQNK-OH, the half-maximal inhibitory concentration (IC50) at 1 h in data set [1] was more than 50 µM. Further, the Stability result in [6] is listed as “Stable”.
Molecule H-KKKKLKKILKKLFQFINQLDNQLQDIKQNK-OH had an IC50 at 1 h in data set [1] of more than 50 µM.
Still for that read-out and setting: the same measure for H-KKKKLKKILKKLFQFINQLENQLQEIKQNK-NH2: more than 50 µM.
H-KKKKLKKILKKLFQFIQQLDQQLQDIKQQK-NH2: the viability at 1 h, 50 µM in data set [7] came to 100%. Also, the inhibition at 30 µM in the data set with Staphylococcus aureus [2], in the data set with Staphylococcus aureus [3], in the data set with Staphylococcus aureus [4] and with Staphylococcus aureus [5] was less than 45% each time. For the same molecule, the concentration for half-maximal inhibition (IC50) at 1 h in [1] is more than 50 µM. Also, the Activity entry in data set [8] was “Non-Toxic”.
For the molecule H-KKKKLKKILKKLFSFISSLDSSLSDIKSSK-NH2, the inhibition at 30 µM in the data set on Staphylococcus aureus [2], in the data set with Staphylococcus aureus [3], in the data set on Staphylococcus aureus [4] and with Staphylococcus aureus [5] was less than 45% each time. In [6], the Stability result is “Stable”.
H-KKKKLKKILKKLWQWINQLDNQLQDIKQNK-NH2 displayed a half-inhibitory concentration (IC50) at 1 h in data set [1] of more than 50 µM.
Regarding H-KKKKLKKLLKKLFQFLNQLDNQLQDLKQNK-NH2, the inhibition at 30 µM with Staphylococcus aureus [2], with Staphylococcus aureus [3], in the data set on Staphylococcus aureus [4] and in the data set on Staphylococcus aureus [5] was less than 45% in each case.
In data set [1], H-KKKKLRRILRRLFQFINQLDNQLQDIKQNK-NH2 showed an IC50 at 1 h of 49 µM.
For the molecule H-KKKKMKKMMKKMFQFMNQMDNQMQDMKQNK-NH2, the inhibition at 30 µM in the data set with Staphylococcus aureus [2], in the data set with Staphylococcus aureus [3], with Staphylococcus aureus [4] and in the data set on Staphylococcus aureus [5] was less than 45% each time. In the data set with Escherichia coli, the MIC is more than 50 µM.
For H-KKKKVKKVVKKVFQFVNQVDNQVQDVKQNK-NH2, the inhibition at 30 µM with Staphylococcus aureus [2], with Staphylococcus aureus [3], with Staphylococcus aureus [4] and in the data set on Staphylococcus aureus [5] was less than 45% in each case. Also, the MIC against Staphylococcus carnosus and in the data set on Escherichia coli was more than 50 µM in each case.
Turning to H-KNQNLDDILNQLFQFINQLKNQLQKIKKKK-NH2, the MIC in the data set with Escherichia coli was more than 50 µM.
Molecule H-RRRRLKKILKKLFQFINQLDNQLQDIRQNR-NH2 yielded an IC50 at 1 h in data set [1] of 6.9 µM.

These data come from ChEMBL document CHEMBL5576140, “Computational Design of Pore-Forming Peptides with Potent Antimicrobial and Anticancer Activities” (J Med Chem, 2024).
